ChEMBL document CHEMBL4270651, “Synthesis and evaluation of new designed multiple ligands directed towards both peroxisome proliferator-activated receptor-γ and angiotensin II type 1 receptor” (Eur J Med Chem, 2018)
Activity calls are given as the source filed them. The calls are words filed in the database; no cut-off is given here.

How the values were obtained:
[1] = target: T1, Peroxisome proliferator-activated receptor gamma (Homo sapiens) (UniProt P37231); assay: Transactivation of human PPARgamma expressed in human MCF7 cells harboring pPPRE3-tk-luc reporter at 10 uM after 24 hrs by luciferase reporter gene assay relative to control; type: cell-based
T1 sequence (whole entry): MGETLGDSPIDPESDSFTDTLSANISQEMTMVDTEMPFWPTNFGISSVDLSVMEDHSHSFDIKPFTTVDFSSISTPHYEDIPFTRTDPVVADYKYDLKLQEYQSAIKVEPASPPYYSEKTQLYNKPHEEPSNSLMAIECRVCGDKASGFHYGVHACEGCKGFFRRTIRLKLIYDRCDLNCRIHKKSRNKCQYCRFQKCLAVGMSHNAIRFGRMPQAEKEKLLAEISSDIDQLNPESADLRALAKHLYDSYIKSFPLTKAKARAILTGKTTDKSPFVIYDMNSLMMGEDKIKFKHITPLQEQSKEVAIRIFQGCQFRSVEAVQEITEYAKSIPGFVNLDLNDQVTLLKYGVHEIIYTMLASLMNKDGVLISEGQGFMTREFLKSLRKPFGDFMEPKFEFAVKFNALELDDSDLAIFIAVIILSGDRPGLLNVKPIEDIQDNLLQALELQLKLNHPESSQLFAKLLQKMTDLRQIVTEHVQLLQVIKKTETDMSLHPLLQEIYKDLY
Outline: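 MCF-7 cells transfected with a pPPRE3tk-luc reporter are exposed to compound (10μM) for 24 h. Luciferase activity is normalized to β-Gal activity and expressed as fold induction over a solvent control set to 1. Three independent experiments are run, each with duplicate transfections. Values are mean ± s.e.m.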

[2] = species: Rattus norvegicus; assay: Blocking activity at AT1 receptor in rat aortic vascular smooth muscle cells assessed as inhibition of angiotensin-2-induced calcium flux at 10 uM preincubated for 20 mins followed by angiotensin-2 addition by Fura-2-AM dye based scanning fluorometric method relative to control
Outline: (§1)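 Rat aortic smooth muscle cells. Angiotensin II-mediated intracellular calcium release is followed by fluorescence. A first screen is run at a single concentration. Compounds that pass are retested at various concentrations to derive IC50, with losartan tested in each experiment. Values are expressed as the ratio of the compound's IC50 to losartan's IC50.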

[3] = species: Rattus norvegicus; assay: Ratio of test compound IC50 to losartan IC50 for bocking activity at AT1 receptor in rat aortic vascular smooth muscle cells assessed as inhibition of angiotensin-2-induced calcium flux; outline: as §1
[4] = system: Rattus norvegicus; assay: Antihypertensive activity in angiotensin 2-induced Wistar rat hypertensive model assessed as reduction in angiotensin 2-induced mean arterial pressure at 6 x 10^-5mol/kg, iv; type: functional, organism-based
Outline: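 Adult male Wistar rats; angiotensin II given as i.v. bolus at 10-10 mol/kg, with no pretreatment or after i.v. pretreatment at 6.10−5 mol/kg. Read-out is the change in mean arterial pressure in mm Hg, reported as mean ± sem.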

Row | Structure (SMILES) | Activity [1] | inhibition [2] | Ratio IC50 [3] | Activity [4]
1 | CCCCc1ncc(CCCOc2ccc(CC3SC(=O)NC3=O)cc2)n1Cc1ccc(-c2ccccc2-c2nn[nH]n2)cc1 (configuration not stated) | inactive | > 50% | 1.1 | 
2 | O=C1NC(=O)C(Cc2ccc(OCCc3cn(Cc4ccc(-c5ccccc5C(=O)O)cc4)nn3)cc2)S1 (configuration not stated) | inactive | inactive |  | 
3 | CC(C)(C)OC(=O)c1ccccc1-c1ccc(Cn2cc(COc3ccc(CC4SC(=O)NC4=O)cc3)nn2)cc1 (configuration not stated) | Active |  |  | 
4 | CCCCc1nc(Cl)c(COc2ccc(CC3SC(=O)NC3=O)cc2)n1Cc1ccc(-c2ccccc2-c2nn[nH]n2)cc1 (configuration not stated) | inactive | > 50% | 6.3 | Active
5 | CCCCCS(=O)(=O)NC(=O)/C=C/c1c(Cl)nc(CCCC)n1Cc1ccc(-c2ccccc2-c2nn[nH]n2)cc1 | Active | > 50% | 11.1 | 
6 | CCCCCCCCCCCCOCc1c(Cl)nc(CCCC)n1Cc1ccc(-c2ccccc2-c2nn[nH]n2)cc1 | Active | > 50% | 43.2 | 
7 | CCCCc1nc(CCCOc2ccc(CC3SC(=O)NC3=O)cc2)cn1Cc1ccc(-c2ccccc2C(=O)O)cc1 (configuration not stated) | Active | > 50% | 16.2 | 
8 | Cc1c(C)c2c(c(C)c1OCc1ccc(-c3ccccc3C(=O)O)cc1)CCC(C)(COc1ccc(CC3SC(=O)NC3=O)cc1)O2 (configuration not stated) | Active | inactive |  | 
9 | CCCCc1nc(Cl)c(/C=C/C(=O)Oc2ccc(C[C@H](Nc3ccccc3C(=O)OC)C(=O)O)cc2)n1Cc1ccc(-c2ccccc2-c2nn[nH]n2)cc1 | Active | > 50% | 3.8 | 
10 | Cc1c(C)c2c(c(C)c1OCc1ccc(-c3ccccc3C(=O)O)cc1)CCC(C)(COc1ccc(/C=C3\SC(=O)NC3=O)cc1)O2 (configuration not stated) | Active |  |  | 
11 | CC(C)(C)OC(=O)c1ccccc1-c1ccc(Cn2cc(CCOc3ccc(CC4SC(=O)NC4=O)cc3)nn2)cc1 (configuration not stated) | Active |  |  | 
12 | O=C1NC(=O)C(Cc2ccc(OCc3cn(Cc4ccc(-c5ccccc5C(=O)O)cc4)nn3)cc2)S1 (configuration not stated) | inactive | inactive |  | 
13 | CCCCc1nc(Cl)c(CO)n1Cc1ccc(-c2ccccc2-c2nnn[nH]2)cc1 | inactive | 78% |  | Active
14 | Cc1c(C)c2c(c(C)c1OCc1ccc(-c3ccccc3C(=O)OC(C)(C)C)cc1)CCC(C)(COc1ccc(/C=C3\SC(=O)NC3=O)cc1)O2 (configuration not stated) | Active |  |  | 
15 | CCCCc1nc(Cl)c(CCCOc2ccc(CC3SC(=O)NC3=O)cc2)n1Cc1ccc(-c2ccccc2-c2nn[nH]n2)cc1 (configuration not stated) | inactive | > 50% | 0.4 | 
16 | CCCCc1c(COc2ccc(CC3SC(=O)NC3=O)cc2)nnn1Cc1ccc(-c2ccccc2C(=O)O)cc1 (configuration not stated) | Active | inactive |  | 
17 | CCCCc1nc(Cl)c(/C=C/C(=O)Oc2ccc(CC3SC(=O)NC3=O)cc2)n1Cc1ccc(-c2ccccc2-c2nn[nH]n2)cc1 (configuration not stated) | Active | > 50% | 3.2 | 
18 | COC(=O)c1ccccc1N[C@@H](Cc1ccc(OCC2(C)CCc3c(C)c(OCc4ccc(-c5ccccc5C(=O)O)cc4)c(C)c(C)c3O2)cc1)C(=O)O (some centres not stated) | Active | inactive |  | 
19 | CCCc1nc2c(C)cc(-c3nc4ccccc4n3C)cc2n1Cc1ccc(-c2ccccc2C(=O)O)cc1 | Active |  |  | 
20 | CCCCc1nc(Cl)c(COc2ccc(/C=C3\SC(=O)NC3=O)cc2)n1Cc1ccc(-c2ccccc2-c2nn[nH]n2)cc1 | inactive | < 50% |  | 
21 | CCCCc1nc(COc2ccc(CC3SC(=O)NC3=O)cc2)cn1Cc1ccc(-c2ccccc2C(=O)O)cc1 (configuration not stated) | Active | > 50% | 5 | 
22 | O=C1NC(=O)C(Cc2ccc(OCc3cn(Cc4ccc(-c5ccccc5C(=O)O)cc4)cn3)cc2)S1 (configuration not stated) | inactive | > 50% | 3.4 | 
23 | COC(=O)c1ccccc1N[C@@H](Cc1ccc(OCC2(C)CCc3c(C)c(O)c(C)c(C)c3O2)cc1)C(=O)O (some centres not stated) | Active |  |  | 
